Measured values reported in BindingDB's records for doi:10.1021/np300893n (The University of Mississippi, 2013).

Target: Myc proto-oncogene protein (Homo sapiens, UniProt P01106)
Assay: Inhibition of Myc signaling pathway in human HeLa cells assessed as inhibition of PMA induced luciferase treated 30 mins before induction
Method in brief: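 Reporter assay in cells transfected with pathway luciferase plasmids. Cells plated at 0.015 × 10⁶ per well in 10% FBS, switched after 24 h to DMEM with 1% FBS, then transfected. 24 h after transfection, compound (final 40, 60, 80 or 100 μM) was added, followed 30 min later by inducer (IL-6, TGF-β, wnt3a or PMA). Luciferase was read 4 or 6 h after induction (6 h for Notch, Wnt, Hedgehog). Value is the IC50 or the lowest concentration giving maximal 50–60% inhibition; two independent experiments.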

Chain of Myc proto-oncogene protein (P01106 16-454): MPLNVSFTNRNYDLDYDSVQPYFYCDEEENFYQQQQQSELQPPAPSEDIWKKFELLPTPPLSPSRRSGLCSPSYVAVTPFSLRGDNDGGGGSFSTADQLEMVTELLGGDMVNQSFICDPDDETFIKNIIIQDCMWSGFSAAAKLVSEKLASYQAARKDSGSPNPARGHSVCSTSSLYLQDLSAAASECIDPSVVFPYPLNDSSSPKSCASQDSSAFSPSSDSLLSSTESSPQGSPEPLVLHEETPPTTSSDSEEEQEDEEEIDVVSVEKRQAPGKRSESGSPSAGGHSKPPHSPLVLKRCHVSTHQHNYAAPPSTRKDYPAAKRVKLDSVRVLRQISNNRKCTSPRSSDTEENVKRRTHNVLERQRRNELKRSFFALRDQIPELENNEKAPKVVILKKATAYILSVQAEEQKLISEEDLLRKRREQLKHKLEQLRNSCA

## COc1cc(/C=C\c2ccc(OC)c(OC)c2)cc(OC)c1 [(Z)-3,4,3'',5''-Tetramethoxystilbene]
  IC50: 60 µM
